Assay results as given in ChEMBL document CHEMBL5154635, “Expedited Approach toward the Rational Design of Noncovalent SARS-CoV-2 Main Protease Inhibitors” (J Med Chem, 2022).

What was measured:
SARS-CoV-2 = assay: Antiviral activity against SARS-Cov-2 USA-WA1/2020 isolate infected in African green monkey Vero E6 cells measured after 48 hrs of postinfection by immunofluorescence assay; assay type: functional, organism-based; conditions: Severe acute respiratory syndrome coronavirus 2, USA-WA1/2020, Vero C1008, 48 h
[1] = Cytotoxicity against African green monkey Vero E6 cells assessed as cell viability incubated for 5 days by neutral red uptake based microplate reader method; assay type: toxicity, Vero C1008; conditions: chlorocebus sabaeus, time 5 day
Method in brief: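 Vero E6 cells seeded and grown for 24 h, then washed. Serial compound dilutions added in serum-free medium for 5 days at 37 °C. Neutral red (40 μg/mL) taken up for 2–4 h, with absorbance read at 540 nm. CC50 from variable-slope dose-response fit.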

[2] = target: T1, Replicase polyprotein 1ab (Severe acute respiratory syndrome coronavirus 2, UniProt P0DTD1); assay: Non-covalent inhibition of SARS-Cov-2 -Mpro incubated for 30 mins using FRET substrate measured for 1 hr by FRET-based enzymatic assay
[3] = Covalent inhibition of Enterovirus-D68 3Cpro incubated for 30 mins using FRET substrate measured for 1 hr by FRET-based enzymatic assay
Method in brief: (§1)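 Reaction started with the corresponding peptide FRET substrate (final 10 μM) and read at ex 360/em 460 nm at 30 °C for 1 h. Initial velocity taken by linear regression over the first 15 min.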

[4] = Covalent inhibition of Enterovirus-D68 2Apro incubated for 30 mins using FRET substrate measured for 1 hr by FRET-based enzymatic assay; method in brief: as §1
[5] = Covalent inhibition of HCoV-OC43 -Mpro incubated for 30 mins using FRET substrate measured for 1 hr by FRET-based enzymatic assay; design: species or system unidentified human coronavirus
[6] = Covalent inhibition of SARS-Cov -Mpro incubated for 30 mins using FRET substrate measured for 1 hr by FRET-based enzymatic assay; design: species or system Severe acute respiratory syndrome-related coronavirus
[7] = Covalent inhibition of Enterovirus-A17 2Apro incubated for 30 mins using FRET substrate measured for 1 hr by FRET-based enzymatic assay; method in brief: as §1
[8] = target: T2, Calpain-1 catalytic subunit (Homo sapiens, UniProt P07384); assay: Covalent inhibition of Calpain 1 (unknown origin) incubated for 1 hr by FRET-based enzymatic assay
T2 sequence (P07384 whole entry): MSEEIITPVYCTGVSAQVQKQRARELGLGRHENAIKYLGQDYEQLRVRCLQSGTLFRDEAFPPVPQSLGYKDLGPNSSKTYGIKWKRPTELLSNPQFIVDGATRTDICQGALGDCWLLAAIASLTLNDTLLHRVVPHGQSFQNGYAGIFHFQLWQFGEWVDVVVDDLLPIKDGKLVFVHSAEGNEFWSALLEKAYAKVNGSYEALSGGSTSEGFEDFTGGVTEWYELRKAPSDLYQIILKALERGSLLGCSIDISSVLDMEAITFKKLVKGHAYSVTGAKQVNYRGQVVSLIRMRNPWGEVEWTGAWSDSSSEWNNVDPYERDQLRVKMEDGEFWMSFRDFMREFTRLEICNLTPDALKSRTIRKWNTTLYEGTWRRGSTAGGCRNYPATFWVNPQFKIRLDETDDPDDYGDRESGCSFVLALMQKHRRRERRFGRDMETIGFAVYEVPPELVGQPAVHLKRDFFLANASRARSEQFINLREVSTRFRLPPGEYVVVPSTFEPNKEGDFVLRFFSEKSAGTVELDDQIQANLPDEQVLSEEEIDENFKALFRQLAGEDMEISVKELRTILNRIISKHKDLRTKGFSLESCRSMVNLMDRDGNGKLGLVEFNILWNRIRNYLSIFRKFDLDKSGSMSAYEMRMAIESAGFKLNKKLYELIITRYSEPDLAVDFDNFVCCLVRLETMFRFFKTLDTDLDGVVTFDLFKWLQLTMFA
Method in brief: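 Calpain 1 in buffer of 50 mM HEPES, 50 mM NaCl, 10 mM DTT and 5 mM CaCl2 (pH 7.5), with test compound at serial concentrations. The reaction is started with N-succinyl-Leu-Leu-Val-Tyr-AMC (4 mM stock). Fluorescence (ex 360, em 460 nm) is read for 1 h at 30 °C.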

[9] = Covalent inhibition of MERS-CoV -Mpro incubated for 30 mins using FRET substrate measured for 1 hr by FRET-based enzymatic assay; design: species or system Middle East respiratory syndrome-related coronavirus
[10] = Covalent inhibition of Enterovirus-A17 3Cpro incubated for 30 mins using FRET substrate measured for 1 hr by FRET-based enzymatic assay; method in brief: as §1
Procathepsin L [11] = target: T3, Procathepsin L (Homo sapiens, UniProt P07711); assay: Covalent inhibition of Cathepsin L (unknown origin) incubated for 30 mins using FRET substrate measured for 1 hr by FRET-based enzymatic assay
T3 sequence (P07711 whole entry): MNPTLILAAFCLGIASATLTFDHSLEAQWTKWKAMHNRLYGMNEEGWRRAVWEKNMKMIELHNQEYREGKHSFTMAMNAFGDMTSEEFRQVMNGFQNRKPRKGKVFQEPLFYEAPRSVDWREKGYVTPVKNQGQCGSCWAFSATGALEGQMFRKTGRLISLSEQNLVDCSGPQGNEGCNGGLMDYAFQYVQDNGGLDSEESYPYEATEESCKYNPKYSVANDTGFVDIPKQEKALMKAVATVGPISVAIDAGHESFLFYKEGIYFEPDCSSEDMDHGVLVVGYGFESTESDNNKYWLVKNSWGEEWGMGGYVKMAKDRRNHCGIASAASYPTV

[12] = Selectivity Index, ratio of CC50 for african green monkey vero E6 cells to EC50 for antiviral activity against SARS-Cov-2 USA-WA1/2020 isolate infected in African green monkey Vero E6 cells; assay type: toxicity, Vero C1008; conditions: read-out: Ratio CC50/EC50
[13] = target: T2, Calpain-1 catalytic subunit; assay: Non-covalent inhibition of Calpain 1 (unknown origin) incubated for 1 hr by FRET-based enzymatic assay
Method in brief: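 Calpain 1 in 50 mM HEPES, 50 mM NaCl, 10 mM DTT, 5 mM CaCl2, pH 7.5. Reaction started with N-succinyl-Leu-Leu-Val-Tyr-AMC (4 mM stock).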

Procathepsin L [14] = target: T3, Procathepsin L; assay: Non-covalent inhibition of Cathepsin L (unknown origin) incubated for 30 mins using FRET substrate measured for 1 hr by FRET-based enzymatic assay
Method in brief: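 Cathepsin L activated for 30 min at 30 °C in 20 mM sodium acetate, 1 mM EDTA, 5 mM DTT, pH 5.5. 300 pM enzyme preincubated with compound for 30 min at 30 °C.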

[15] = Non-covalent inhibition of SARS-Cov -Mpro incubated for 30 mins using FRET substrate measured for 1 hr by FRET-based enzymatic assay; design: species or system Severe acute respiratory syndrome-related coronavirus
[16] = target: T1, Replicase polyprotein 1ab; assay: Stabilization in SARS-CoV-2 MPro assessed as binding constant incubated for 30 mins in presence of DTT by thermal shift binding assay
Method in brief: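 3 μM SARS-CoV-2 Mpro in Mpro reaction buffer with 4 mM DTT, incubated with varying compound concentrations for 30 min at 30 °C. SYPRO orange added and melt run from 20 to 90 °C at 0.05 °C/s. Tm plotted against concentration and fitted to one-site binding to give apparent Kd.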

[17] = target: T1, Replicase polyprotein 1ab; assay: Non-covalent inhibition of SARS-Cov-2 PLpro incubated for 30 mins using FRET substrate measured for 1 hr by FRET-based enzymatic assay

Row | Compound | CC50 at 120 h [1] | IC50 [2] | further results
1 | CC(C)(C)NC(=O)C(c1cccnc1)N(C(=O)c1ccco1)c1ccc(C(C)(C)C)cc1 (centres undefined) | > 125 µM | – | EC50 (SARS-CoV-2): > 20 µM
2 | CC(C)(C)NC(=O)C(c1cnccn1)N(C(=O)c1ccco1)c1ccc(C(C)(C)C)cc1 (centres undefined) | 138 µM | – | –
3 | CC(C)(C)NC(=O)C(c1c[nH]cn1)N(C(=O)c1ccco1)c1ccc(C(C)(C)C)cc1 (centres undefined) | – | > 20 µM | –
4 | CC(C)C[C@H](NC(=O)OCc1ccccc1)C(=O)N[C@@H](C[C@@H]1CCNC1=O)C(O)S(=O)(=O)O (some centres undefined) | – | – | IC50 [3]: ≤ 0.16 µM; EC50 (SARS-CoV-2): 1.51 µM; IC50 [4]: > 50 µM; IC50 [5]: ≤ 0.16 µM; IC50 [6]: ≤ 0.16 µM; IC50 [7]: > 50 µM; IC50 [8]: ≤ 0.074 µM; IC50 [9]: ≤ 0.16 µM; IC50 [10]: ≤ 0.16 µM; IC50 (Procathepsin L [11]): ≤ 0.074 µM
5 | CC(C)(C)NC(=O)C(c1cncnc1)N(C(=O)c1ccco1)c1ccc(C(C)(C)C)cc1 (centres undefined) | – | > 20 µM | –
6 | C[C@H](NC(=O)C(c1cccnc1)N(C(=O)c1ccco1)c1ccc(-c2cccs2)cc1)c1ccccc1 (some centres undefined) | 89.6 µM | 0.56 µM | –
7 | O=C(NC1CCCC1)C(c1cccnc1)N(C(=O)c1ccco1)c1ccc(-c2ccccc2)cc1 (centres undefined) | > 200 µM | 4.1 µM | –
8 | C[C@H](NC(=O)C(c1cccnc1)N(C(=O)c1ccno1)c1ccc(C2CCCCC2)cc1)c1ccccc1 (some centres undefined) | 17.5 µM | – | –
9 | C[C@H](NC(=O)C(c1cccnc1)N(C(=O)c1ccco1)c1ccc(-c2ccccn2)cc1)c1ccccc1 (some centres undefined) | 236 µM | – | –
10 | O=C(NC1CCCCC1)C(c1cccnc1)N(C(=O)c1ccco1)c1ccc(-c2ccccc2)cc1 (centres undefined) | 53.5 µM | – | –
11 | O=C(NC1CC1)C(c1cccnc1)N(C(=O)c1ccco1)c1ccc(-c2ccccc2)cc1 (centres undefined) | – | 12.1 µM | –
12 | C[C@H](NC(=O)C(c1cccnc1)N(C(=O)c1ccco1)c1ccc(C2CCCCC2)cc1)c1ccccc1 (some centres undefined) | 9.61 µM | – | –
13 | Cc1ccc(S(=O)(=O)CNC(=O)C(c2cccnc2)N(C(=O)c2ccco2)c2ccc(C(C)(C)C)cc2)cc1 (centres undefined) | – | > 20 µM | –
14 | O=C(NCCCc1ccccc1)C(c1cccnc1)N(C(=O)c1ccco1)c1ccc(-c2ccccc2)cc1 (centres undefined) | > 200 µM | – | selectivity ratio [12]: > 98; EC50 (SARS-CoV-2): 2.04 µM
15 | CC(C)(C)c1ccc(N(C(=O)c2ccco2)C(C(=O)NC2CCCCC2)c2cccnc2)cc1 (centres undefined) | 18.2 µM | 2.39 µM | –
16 | C[C@H](NC(=O)C(c1cccnc1)N(C(=O)c1ccco1)c1ccc(-c2ccco2)cc1)c1ccccc1 (some centres undefined) | 56.4 µM | – | –

Row | Compound | CC50 at 120 h [1] | IC50 [2] | further results
17 | C[C@H](NC(=O)C(c1cccnc1)N(C(=O)c1ccco1)c1ccc(-c2ccccc2)cc1)c1ccccc1 (some centres undefined) | > 200 µM | 0.66 µM | EC50 (SARS-CoV-2): 1.61 µM
18 | C[C@H](NC(=O)C(c1cccnc1)N(C(=O)c1ccco1)c1ccc(-n2cccc2)cc1)c1ccccc1 (some centres undefined) | > 200 µM | – | selectivity ratio [12]: > 116; EC50 (SARS-CoV-2): 1.73 µM
19 | Cc1cccc(C)c1NC(=O)C(c1cccnc1)N(C(=O)c1ccco1)c1ccc(C(C)(C)C)cc1 (centres undefined) | – | > 20 µM | –
20 | C[C@H](NC(=O)C(c1cccnc1)N(C(=O)c1cnco1)c1ccc(-c2ccccc2)cc1)c1ccccc1 (some centres undefined) | 67 µM | – | –
21 | C[C@H](NC(=O)[C@H](c1cccnc1)N(C(=O)c1ccco1)c1ccc(-c2ccccc2)cc1)c1ccccc1 | – | > 20 µM | –
22 | CC(C)(C)c1ccc(N(C(=O)c2ccco2)C(C(=O)NC2CCCC2)c2cccnc2)cc1 (centres undefined) | 101 µM | – | –
23 | CC(C)(C)c1ccc(N(C(=O)c2ccco2)C(C(=O)NC2CC2)c2cccnc2)cc1 (centres undefined) | 52.8 µM | – | –
24 | CC(C)(C)CC(C)(C)NC(=O)C(c1cccnc1)N(C(=O)c1ccco1)c1ccc(-c2ccccc2)cc1 (centres undefined) | 148 µM | 2.14 µM | –
25 | C[C@H](NC(=O)C(c1cccnc1)N(C(=O)c1ccno1)c1ccc(-c2ccccc2)cc1)c1ccccc1 (some centres undefined) | > 200 µM | – | –
26 | C[C@H](NC(=O)C(c1cccnc1)N(C(=O)c1ccco1)c1ccc([Si](C)(C)C)cc1)c1ccccc1 (some centres undefined) | 19.4 µM | – | –
27 | C[C@H](NC(=O)C(c1cnccn1)N(C(=O)c1c[nH]cn1)c1ccc(-c2ccccc2)cc1)c1ccccc1 (some centres undefined) | 148 µM | – | selectivity ratio [12]: 32.6; EC50 (SARS-CoV-2): 4.54 µM
28 | O=C(NCC(c1ccccc1)c1ccccc1)C(c1cccnc1)N(C(=O)c1ccco1)c1ccc(-c2ccccc2)cc1 (centres undefined) | > 200 µM | – | –
29 | C[C@H](NC(=O)[C@@H](c1cccnc1)N(C(=O)c1ccco1)c1ccc(-c2ccccc2)cc1)c1ccccc1 | > 100 µM | 0.2 µM | IC50 [13]: 6 µM; IC50 (Procathepsin L [14]): 10.5 µM; IC50 [15]: 0.27 µM; Kd [16]: 9.43 µM; IC50 [17]: > 60 µM
30 | CC(C)(C)CC(C)(C)NC(=O)C(c1cccnc1)N(C(=O)c1ccco1)c1ccc(C(C)(C)C)cc1 (centres undefined) | – | > 20 µM | –
31 | C[C@H](NC(=O)C(c1cnccn1)N(C(=O)c1ccco1)c1ccc(-c2ccccc2)cc1)c1ccccc1 (some centres undefined) | > 200 µM | – | selectivity ratio [12]: > 244; EC50 (SARS-CoV-2): 0.82 µM
32 | C[C@H](NC(=O)C(c1cccnc1)N(C(=O)c1c[nH]cn1)c1ccc(-c2ccccc2)cc1)c1ccccc1 (some centres undefined) | 129 µM | – | selectivity ratio [12]: 9.9; EC50 (SARS-CoV-2): 13.1 µM
